Measured values as given in ChEMBL document CHEMBL2331166, “Antiproliferative withanolides from Datura wrightii” (J Nat Prod, 2013).
Activity calls are given as the source filed them. No cut-off for these calls is given here.

Legend:
MRC5 [1] = test: Cytotoxicity against human MRC5 cells after 72 hrs by MTS assay; type: cell-based; conditions: MRC5, 72 h
MRC5 [2] = test: Selectivity index, ratio of IC50 for human MRC5 cells to IC50 for human U87 cells; type: functional
In short: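 MTS viability assay. MRC-5 fibroblasts and U87 glioblastoma cells were seeded at 2,500 cells/well and left about 6 h. Drug-containing media at a range of concentrations was then added, with 72 h further incubation at 37 °C in 5% CO2. Absorbance was read at 490 nm, in triplicate on two occasions. IC50s came from sigmoidal dose-response fits, and the index is the MRC-5/U87 IC50 ratio.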

[3] = Cytotoxicity against human U87 cells after 72 hrs by MTS assay; type: functional, cell-based, U-87MG ATCC; conditions: U-87 MG
In short: (§1)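 Monolayer cultures kept at 37 °C, 5% CO2, humidified, grown to 75–90% confluence; U87 and U251 maintained in DMEM with 10% FBS. Seeded at 2,500 cells/well and left about 6 h, then drug-containing medium added at various concentrations for 72 h. Viable cells read by MTS colorimetry at 490 nm. Triplicate, two separate occasions; IC50 from best-fit sigmoidal dose–response curves.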

[4] = Cytotoxicity against human MDA1986 cells after 72 hrs by MTS assay; type: functional, cell-based; conditions: MDA1986, 72 h; in short: as §1
U-251 [5] = test: Cytotoxicity against human U251 cells after 72 hrs by MTS assay; type: functional, cell-based; conditions: U-251, 72 h; in short: as §1
U-251 [6] = test: Increase in HSP32 expression in human U251 cells incubated for 24 hrs by Western blotting method; type: functional, cell-based
In short: (§2)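 U251 glioblastoma cells plated to stay subconfluent at harvest, grown overnight, then exposed to 0, 0.1, 0.5, 1 and 5 μM of each withanolide for 24 h. Lysates quantified, run on SDS-PAGE, transferred to nitrocellulose and immunoblotted for total HSP32 and HSP70. β-actin served as the loading control.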

U-251 [7] = test: Increase in HSP70 expression in human U251 cells at 5 uM incubated for 24 hrs in presence of N-acetylcysteine by Western blotting method; type: functional, cell-based
U-251 [8] = test: Increase in HSP32 expression in human U251 cells incubated for 24 hrs in presence of N-acetylcysteine by Western blotting method; type: functional, cell-based
U-251 [9] = test: Increase in HSP70 expression in human U251 cells at 5 uM incubated for 24 hrs by Western blotting method; type: functional, cell-based; in short: as §2

For `CC1=C(CO)C(=O)O[C@@H]([C@@H](C)[C@H]2CC[C@H]3[C@@H]4C[C@H]5O[C@]56[C@@H](O)C=CC(=O)[C@]6(C)[C@H]4CC[C@]23C)C1` [WITHAFERIN A], the IC50 (MRC5 [1]) was 200 nM, the “Ratio IC50” value (MRC5 [2]) was 0.19 and the IC50 [3] was 1100 nM. It also gave an IC50 [4] of 800 nM and an IC50 (U-251 [5]) of 690 nM.

With `C=C1C(=O)O[C@@H]2C[C@]1(C)OC[C@H]2[C@H]1CC[C@H]2[C@@H]3C[C@H]4O[C@]45CC=CC(=O)[C@]5(C)[C@H]3CC[C@]12C` [WITHAMETELIN F] the Activity (U-251 [6]) was “Dose-dependent effect”, the Activity (U-251 [7]) was “inactive” and the IC50 (MRC5 [1]) was 3300 nM. The “Ratio IC50” value (MRC5 [2]) was 6, the IC50 [3] was 560 nM and the IC50 [4] was 1500 nM. For the same compound, the IC50 (U-251 [5]) was 1400 nM, the Activity (U-251 [8]) was “inactive” and the Activity (U-251 [9]) was “Active”.

For `C=C1C(=O)O[C@@H]2C[C@]1(C)OC[C@H]2[C@H]1CC[C@H]2[C@@H]3CC=C4CC=CC(=O)[C@]4(C)[C@H]3C[C@@H](O)[C@]12C` [WITHAMETELIN L], the Activity (U-251 [6]) was “Dose-dependent effect”, the Activity (U-251 [7]) was “inactive” and the IC50 (MRC5 [1]) was 4200 nM. For the same compound, the “Ratio IC50” value (MRC5 [2]) was 7.4, the IC50 [3] was 570 nM and the IC50 [4] was 2300 nM. The IC50 (U-251 [5]) was 1300 nM, the Activity (U-251 [8]) was “inactive” and the Activity (U-251 [9]) was “Active”.

With `C=C1C(=O)O[C@@H]2C[C@]1(C)OC[C@H]2[C@H]1CC[C@H]2[C@@H]3C[C@@H](O)[C@@]4(O)CC=CC(=O)[C@]4(C)[C@H]3CC[C@]12C` [WITHAMETELIN O] the Activity (U-251 [6]) was “Dose-dependent effect”, the IC50 (MRC5 [1]) was 4600 nM and the “Ratio IC50” value (MRC5 [2]) was 4.1. It also gave an IC50 [3] of 1100 nM, an IC50 [4] of 3000 nM and an IC50 (U-251 [5]) of 2800 nM. The Activity (U-251 [8]) was “inactive”.

With `C=C1C(=O)O[C@@H]2C[C@]1(C)OC[C@H]2[C@H]1CC[C@H]2[C@@H]3CC=C4CC=CC(=O)[C@]4(C)[C@H]3CC[C@]12C` [WITHAMETELIN] the Activity (U-251 [6]) was “Dose-dependent effect”, the Activity (U-251 [7]) was “inactive” and the IC50 (MRC5 [1]) was 5100 nM. The “Ratio IC50” value (MRC5 [2]) was 5.1, the IC50 [3] was 1000 nM and the IC50 [4] was 2700 nM. For the same compound, the IC50 (U-251 [5]) was 2200 nM, the Activity (U-251 [8]) was “inactive” and the Activity (U-251 [9]) was “Active”.

With `C=C1C(=O)O[C@@H]2C[C@@]1(C)OC[C@H]2[C@H]1CC[C@H]2[C@@H]3C[C@@H](O)[C@@]45C[C@H]4CC(=O)[C@]5(C)[C@H]3CC[C@]12C` [WITHAWRIGHTOLIDE] the Activity (U-251 [6]) was “Dose-dependent effect”, the IC50 (MRC5 [1]) was 5600 nM and the “Ratio IC50” value (MRC5 [2]) was 3.8. The IC50 [3] was 1500 nM, the IC50 [4] was 3100 nM and the IC50 (U-251 [5]) was 3600 nM. For the same compound, the Activity (U-251 [8]) was “inactive”.
